Consider 6 molecules from ChEMBL document CHEMBL1133631, “Synthesis of potent agonists of the D-myo-inositol 1,4, 5-trisphosphate receptor based on clustered disaccharide polyphosphate analogues of adenophostin A” (J Med Chem, 2000).

Structures are written as SMILES.

A short description of assay [1]: Binding affinity was measured by equilibrium competing with [3H]IP3 (Inositol 1,4,5-trisphosphate receptor). Put shortly: (§1)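 Membranes from livers of male Wistar rats were Percoll-purified. A 0.1 mg protein sample in 50 mM Tris, 1 mM EGTA, pH 8.3 was incubated 5 min at 4 °C with [³H]IP₃ (45 nCi, 40 Ci/mmol) and competing ligand. The incubation was stopped by centrifugation, and pellets were scintillation-counted. Parameters came from logistic fits. Nonspecific binding was 10–15%. Triplicate, means ± SEM.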

Assay [2] in a line: Hill coefficient for equilibrium binding was evaluated (Inositol 1,4,5-trisphosphate receptor). Put shortly: as §1
Assay [3] in a line: Concentration response relationship was used to measure half-maximally effective agonist concentration. Type of assay: functional. In short, it runs like this: (§2)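 Saponin-permeabilized hepatocytes (10⁶ cells·mL⁻¹, 10 µg·mL⁻¹ saponin) loaded to steady state with ⁴⁵Ca²⁺ (20 µCi·mL⁻¹) for 5 min at 37 °C in cytosol-like medium (free Ca²⁺ 200 nM, 7.5 mM ATP, FCCP, PIPES pH 7.0). Cells diluted 5-fold into ATP-free medium with 1.25 µM thapsigargin; ligand added after 15 s, stores filtered 60 s later. Logistic fits gave maximal response, EC50 and Hill slope; means ± SEM.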

Assay [4] can be described thus: compound was tested and the Ratio of EC50 and Kd was found out. Type of assay: functional.
Assay [5] can be described thus: Hill coefficient for [Ca2+] release was evaluated. Type of assay: functional. In short, it runs like this: as §2
Assay [6] deals with IP3 receptor (Rattus norvegicus). The assay can be described thus: [Ca2+] release with 10 uM was measured by non-specific binding method.
For assay [7] the test system is unchanged. Nature of the assay: Maximal Ca+ release response was determined from permeabilized rat hepatocyte assay.
The nature of assay [8]: Ratio of EC50 and Kd. In kind it is functional.
Assay [9] relates to IP3 receptor (Rattus norvegicus). The assay can be described thus: Concentration response relationship was fitted to logistic equations using kaleidagraph software from which maximal response was measured.

By Kd is commonly meant a measure of binding affinity in units of concentration. Usually Hill slope stands for a measure of the steepness of the concentration-response curve. The term EC50 denotes the concentration needed to bring the measured effect to its halfway point. Read a high EC50 as lower potency in that assay. In the case of `CCCOC1O[C@H](CO)[C@H](O[C@@H]2OC(CO)[C@H](OP(=O)(O)O)C(OP(=O)(O)O)[C@@H]2O)[C@@H]1OP(=O)(O)O` (stereo partly specified), in assay [1], binding was characterised by a dissociation constant (Kd) of 4.7 nM. The Hill slope came out at 0.97 in assay [2] and 2.1 in assay [5]. The molecule further yielded an EC50 in assay [3] of 491 nM. The Ratio in [4] was found to be 104. The molecule also returned an IP3-sensitive Ca2+ stores in assay [6] of 87%. Also, the Max response in assay [7] turned out to be 42%.

Regarding `O=P(O)(O)OC1[C@@H](OP(=O)(O)O)C(CO)O[C@@H](O[C@@H]2[C@H](OP(=O)(O)O)C(OCCCc3ccccc3)O[C@@H]2CO)[C@H]1O` (stereo partly specified), the Kd in assay [1] came out at 3.1 nM. The figures for the Hill slope in assay [2] and in [5] were 1.16 and 3.9, respectively. The same molecule returned an EC50 in assay [3] of 381 nM. Besides, in assay [4], the Ratio worked out at 123. In addition, in [6], the IP3-sensitive Ca2+ stores was 87%. In [7], this molecule registered a Max response of 34%.

On to `O=P(O)(O)OC1[C@@H](OP(=O)(O)O)C(O)C(O)[C@@H](OP(=O)(O)O)[C@H]1O` (stereo partly specified), for which, in assay [1], the Kd came to 1.7 nM. Also, the Hill slope in [2] came out at 0.88; in assay [5], 2.9. This molecule also returned an EC50 in [3] of 201 nM. Further, the Ratio in [8] was 120. In assay [9], the Max response stood at 32%.

Consider `O=P(O)(O)OC1[C@@H](OP(=O)(O)O)C(CO)O[C@@H](O[C@@H]2[C@H](OP(=O)(O)O)C(OCCCc3cc(CCCOC4O[C@H](CO)[C@H](O[C@@H]5OC(CO)[C@H](OP(=O)(O)O)C(OP(=O)(O)O)[C@@H]5O)[C@@H]4OP(=O)(O)O)c(CCCOC4O[C@H](CO)[C@H](O[C@@H]5OC(CO)[C@H](OP(=O)(O)O)C(OP(=O)(O)O)[C@@H]5O)[C@@H]4OP(=O)(O)O)cc3CCCOC3O[C@H](CO)[C@H](O[C@@H]4OC(CO)[C@H](OP(=O)(O)O)C(OP(=O)(O)O)[C@@H]4O)[C@@H]3OP(=O)(O)O)O[C@@H]2CO)[C@H]1O` (stereo partly specified), for which, in [1], the Kd is 4.3 nM. The figures for the Hill slope in assay [2] and in [5] were 1.04 and 2.1, respectively. In [3], this molecule displayed an EC50 of 161 nM. Further, the Ratio in assay [8] is 37. In [6], this molecule displayed an IP3-sensitive Ca2+ stores of 101%. Further, the Max response in assay [9] turned out to be 42%.

`O=P(O)(O)OC1[C@@H](OP(=O)(O)O)C(CO)O[C@@H](O[C@@H]2[C@H](OP(=O)(O)O)C(OCCCc3ccc(CCCOC4O[C@H](CO)[C@H](O[C@@H]5OC(CO)[C@H](OP(=O)(O)O)C(OP(=O)(O)O)[C@@H]5O)[C@@H]4OP(=O)(O)O)cc3)O[C@@H]2CO)[C@H]1O` (stereo partly specified) gave a Kd in assay [1] of 3.6 nM. The Hill slope in [2] amounted to 0.95; in assay [5], 2.2. The same molecule came in with an EC50 in assay [3] of 215 nM. In assay [8], the Ratio was 60. Also, the IP3-sensitive Ca2+ stores in assay [6] is 92%. For the same molecule, the Max response in assay [9] turned out to be 31%.

Take `CO[C@@H]1O[C@H](CO)[C@@H](O[C@H]2O[C@@H](CO)[C@@H](OP(=O)(O)O)[C@H](OP(=O)(O)O)[C@@H]2O)[C@H]1OP(=O)(O)O`: in assay [1], the affinity, expressed as Kd, was 4.4 nM. For the same molecule, the results for the Hill slope in assay [2] and in assay [5] were 0.99 and 3.4, respectively. In assay [3], this molecule returned an EC50 of 484 nM. The Ratio in assay [4] stood at 110. In assay [6], this molecule registered an IP3-sensitive Ca2+ stores of 89%. In [7], the Max response came to 33%.
